Tests used:
Assay type in all cases: functional, cell-based
HepG2 = test: Cytotoxicity against human HepG2 cells assessed as reduction in cell viability incubated for 24 hrs by MTT assay; conditions: HepG2, 24 h
Procedure, shortened: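 HepG2 (ATCC) grown in Eagle's MEM with 10% FBS, 2 mM L-glutamine, 1 mM sodium pyruvate and 100 μM nonessential amino acids at 37 °C, 5% CO2. Seeded at 20000 cells/well for the 24 h assay. Compounds were run in triplicate at 10 two-fold dilutions from 40 μg/mL, with 0.5% DMSO maximum. Viability was read by MTT reduction and IC50 determined.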

MIA PaCa-2 = test: Cytotoxicity against human MIAPaCa2 cells assessed as reduction in cell viability incubated for 24 hrs by MTT assay; conditions: MIA PaCa-2, 24 h
Procedure, shortened: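 MiaPaca_2 (ATCC CRL-1420) cultured in DMEM with 10% FBS, 2.5% horse serum, 1% L-glutamine and 1% penicillin/streptomycin at 37 °C, 5% CO2. Seeding was 20000 cells/well for the 24 h assay. Compounds were tested in triplicate over 10 two-fold dilutions from a 40 μg/mL top concentration, with 0.5% DMSO as negative control. MTT reduction was used for IC50.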

MCF7 = test: Cytotoxicity against human MCF7 cells assessed as reduction in cell viability incubated for 24 hrs by MTT assay; conditions: MCF7, 24 h
Procedure, shortened: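 MCF-7 (ATCC HTB-22) kept in MEM with 10% FBS, glutamine, pyruvate and nonessential amino acids plus 0.01 mg/mL bovine insulin at 37 °C, 5% CO2. Plated at 30000 cells/well for the 24 h exposure. Triplicate 10-point, 2-fold serial dilutions from 40 μg/mL were used, with DMSO ≤0.5%. MMS served as positive control. The MTT viability read-out gave the IC50.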

Row | SMILES | IC50 (HepG2) [µM] | IC50 (MIA PaCa-2) [µM] | IC50 (MCF7) [µM]
1 | CC[C@H](C)[C@@H](O)C(=O)O[C@@H](C(=O)O[C@@H](C(=O)O[C@@H](C(=O)OC[C@@H](O)[C@@H](O)[C@H](O)CO)[C@@H](C)CC)[C@@H](C)CC)[C@@H](C)CC | > 65.7 | > 65.7 | > 65.7
2 | CC[C@H](C)[C@@H](O)C(=O)O[C@@H](C(=O)O[C@@H](C(=O)O[C@@H](C(=O)O[C@@H](C(=O)O[C@H](CO)[C@@H](O)[C@H](O)[C@H](O)CO)[C@@H](C)CC)[C@@H](C)CC)[C@@H](C)CC)[C@@H](C)CC | 36.2 | > 53.2 | 18.3
3 | CC[C@H](C)[C@@H](O)C(=O)O[C@@H](C(=O)O[C@@H](C(=O)O[C@@H](C(=O)O[C@@H](C(=O)O[C@H](CO)[C@@H](O)[C@H](O)CO)[C@@H](C)CC)[C@@H](C)CC)[C@@H](C)CC)[C@@H](C)CC | 26.2 | 36.4 | 19
4 | CC[C@H](C)[C@@H](O)C(=O)O[C@@H](C(=O)O[C@@H](C(=O)O[C@@H](C(=O)O[C@@H](C(=O)OC[C@@H](O)[C@@H](O)CO)[C@@H](C)CC)[C@@H](C)CC)[C@@H](C)CC)[C@@H](C)CC | 28.7 | > 57.8 | 11.1
5 | CC[C@H](C)[C@@H](O)C(=O)O[C@@H](C(=O)O[C@@H](C(=O)O[C@@H](C(=O)O[C@@H](C(=O)O[C@@H]([C@H](O)[C@H](O)CO)[C@H](O)CO)[C@@H](C)CC)[C@@H](C)CC)[C@@H](C)CC)[C@@H](C)CC | > 53.2 | > 53.2 | 27.8
6 | CC[C@H](C)[C@@H](O)C(=O)O[C@@H](C(=O)O[C@@H](C(=O)O[C@@H](C(=O)O[C@@H](C(=O)OC[C@@H](O)[C@@H](O)[C@H](O)CO)[C@@H](C)CC)[C@@H](C)CC)[C@@H](C)CC)[C@@H](C)CC | 29 | > 55.4 | 15.6
7 | CC[C@H](C)[C@@H](O)C(=O)O[C@@H](C(=O)O[C@@H](C(=O)O[C@@H](C(=O)O[C@@H](C(=O)OC[C@@H](O)[C@@H](O)[C@H](O)[C@H](O)CO)[C@@H](C)CC)[C@@H](C)CC)[C@@H](C)CC)[C@@H](C)CC | > 53.2 | > 53.2 | 24.3
8 | COc1cccc2c1C(=O)c1c(O)c3c(c(O)c1C2=O)C[C@@](O)(C(=O)CO)C[C@@H]3O[C@H]1C[C@H](N)[C@H](O)[C@H](C)O1 [DOXORUBICIN] | 0.2 | 1.9 | 

From ChEMBL document CHEMBL4043076, “Hormonemate Derivatives from Dothiora sp., an Endophytic Fungus” (J Nat Prod, 2017)
